In ChEMBL document CHEMBL4145530, “Design, synthesis and pharmacological evaluation of N-benzyl-piperidinyl-aryl-acylhydrazone derivatives as donepezil hybrids: Discovery of novel multi-target anti-alzheimer prototype drug candidates” (Eur J Med Chem, 2018):

Columns and labels:
[1] = test system: Mus musculus; assay: Antinociceptive activity in carrageenan-induced Swiss mouse model of mechanical hyperalgesia assessed as mechanical hyperalgesic index pretreated orally for 1 hr followed by carrageenan challenge by Von Frey filament assay; type: functional
Method in brief: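 Swiss mice were placed in wire-screen acrylic boxes 60 min before testing. Vehicle, compound or indomethacin was given orally 1 h before intraplantar carrageenan. Mechanical threshold was found by the von Frey up-and-down method, with at least 6 trials at 10 s intervals, raising filament mass until paw withdrawal. Results are given as threshold in grams; n=8.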

[2] = biological target: T1, Acetylcholinesterase (Electrophorus electricus, UniProt O42275); assay: (§1) Inhibition of electric eel AChE using acetylthiocholine iodide as substrate preincubated for 10 mins followed by substrate addition by Ellman's method
[3] = biological target: Acetylcholinesterase (Electrophorus electricus) (UniProt O42275); assay: as §1
[4] = biological target: Acetylcholinesterase (Electrophorus electricus) (UniProt O42275); assay: Inhibition of electric eel AChE at 100 uM using acetylthiocholine iodide as substrate preincubated for 10 mins followed by substrate addition by Ellman's method relative to control
[5] = biological target: Cholinesterase (Equus caballus, UniProt P81908); assay: (§2) Inhibition of […] preincubated for 10 mins followed by substrate addition by Ellman's method
[6] = biological target: Cholinesterase (Equus caballus) (UniProt P81908); assay: as §2
[7] = test system: Mus musculus; assay: Antinociceptive activity in formalin-induced Swiss mouse model of hyperalgesia assessed as time spent licking the injected paw in early phase at 100 mM/kg, po pretreated for 1 hr followed by formalin injection and measured up to 5 mins (reference value: 74 +/- 7.7 secs); type: functional
[8] = test system: Mus musculus; assay: Antinociceptive activity in formalin-induced Swiss mouse model of hyperalgesia assessed as time spent licking the injected paw in last phase at […], po pretreated for 1 hr followed by formalin injection and measured at 20 to 30 mins (reference value: 135.8 +/- 10.7 secs); type: functional
[9] = biological target: T1, Acetylcholinesterase; assay: Non-competitive inhibition of electric eel AChE using acetylthiocholine iodide as substrate preincubated for 10 mins followed by substrate addition by Ellman's method
Method in brief: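 Substrate-competition kinetics with E. electricus AChE by Ellman's method: 10 min enzyme–DTNB–compound preincubation in 0.1 M phosphate, pH 7.4, then acetylthiocholine; A412 was read every 12 s for 5 min at rt. Three independent data sets, each in triplicate, were averaged and fitted to a simple noncompetitive model. That model was compared with mixed linear inhibition by AICc probability ratio.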

[10] = Selectivity ratio of IC50 for equine serum BuChE to IC50 for electric eel AChE
Method in brief: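 Ellman kinetic assay with Electrophorus electricus AChE (acetylthiocholine) and equine serum BuChE (butyrylthiocholine iodide), […]. Enzyme was preincubated 10 min with DTNB and compound in 0.1 M sodium phosphate, pH 7.4 (final DMSO <0.2%), before substrate was added. A412 was read every 12 s for 5 min at rt to give maximum velocity. IC50 is the geometric mean of 2–3 curves, each 6 concentrations in triplicate. Selectivity is IC50 BuChE/IC50 AChE.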

[11] = Cytotoxicity against human HepG2 cells assessed as cell viability at 20 to 40 uM after 6 hrs by trypan blue exclusion assay relative to control; type: cell-based; conditions: read-out: Activity
[12] = biological target: T2, Prostaglandin G/H synthase 1 (Ovis aries) (UniProt P05979); assay: Inhibition of ovine COX1 at 10 uM using arachidonic acid as substrate preincubated for 120 mins followed by substrate addition measured for 5 secs by chemiluminescence assay relative to control
T2 sequence (whole entry): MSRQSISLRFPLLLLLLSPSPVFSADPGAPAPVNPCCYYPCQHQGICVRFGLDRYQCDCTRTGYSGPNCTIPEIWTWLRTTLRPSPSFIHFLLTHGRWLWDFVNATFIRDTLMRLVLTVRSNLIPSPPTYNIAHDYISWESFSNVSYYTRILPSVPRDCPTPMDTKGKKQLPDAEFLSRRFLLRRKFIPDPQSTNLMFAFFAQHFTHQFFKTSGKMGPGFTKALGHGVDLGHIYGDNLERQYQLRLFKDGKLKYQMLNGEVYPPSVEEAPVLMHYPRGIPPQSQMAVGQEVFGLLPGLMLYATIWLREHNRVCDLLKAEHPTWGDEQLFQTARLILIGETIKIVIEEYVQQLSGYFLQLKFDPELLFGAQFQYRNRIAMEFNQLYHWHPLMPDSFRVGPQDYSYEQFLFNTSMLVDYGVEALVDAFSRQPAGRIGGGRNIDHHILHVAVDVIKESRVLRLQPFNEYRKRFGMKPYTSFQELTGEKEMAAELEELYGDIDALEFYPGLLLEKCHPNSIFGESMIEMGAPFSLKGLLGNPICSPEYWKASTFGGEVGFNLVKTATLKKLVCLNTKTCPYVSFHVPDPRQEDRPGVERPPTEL
Method in brief: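 COX-1 or COX-2 with heme was preincubated 120 min with compound (10 µM) in assay buffer. Arachidonic acid and a chemiluminescent substrate were then added at room temperature and peroxidative activity was read for 5 s; ibuprofen was the reference. Selectivity index was taken as the ratio of maximum COX-2 inhibition to COX-1 inhibition. Two independent experiments.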

[13] = test system: Mus musculus; assay: Anti-inflammatory activity in Swiss mouse assessed as reduction in carrageenan-induced paw edema by measuring paw volume […] po pretreated for 1 hr followed by carrageenan injection and measured after 1 to 5 hrs by plethysmometric method (reference value: 67.73 +/- 4.2 uL); type: functional
Method in brief: (§3)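 Male Swiss mice (22–28 g) were fasted overnight and dosed orally with vehicle (2% DMSO in sterile saline), compound or indomethacin 1 h before intraplantar carrageenan. Groups (n=10) were matched on basal paw volume. Right hind paw volume was read by plethysmometer at 1, 3 and 5 h and expressed as change from basal.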

[14] = test system: Mus musculus; assay: Anti-inflammatory activity in po dosed Swiss mouse assessed as reduction in carrageenan-induced paw edema pretreated for 1 hr followed by carrageenan injection and measured after 1 to 5 hrs by plethysmometric method; type: functional; conditions: read-out: ID50 (the source's name); method in brief: as §3
[15] = test system: Mus musculus; assay: Antinociceptive activity in formalin-induced Swiss mouse model of hyperalgesia assessed as time spent licking the injected paw in early phase at 39 mM/kg, po pretreated for 1 hr followed by formalin injection and measured up to 5 mins (reference value: 74 +/- 7.7 secs); type: functional
[16] = test system: Mus musculus; assay: Antinociceptive activity in formalin-induced Swiss mouse model of hyperalgesia assessed as time spent licking the injected paw in last phase at 39 mM/kg, po pretreated for 1 hr followed by formalin injection and measured at 20 to 30 mins (reference value: 135.8 +/- 10.7 secs); type: functional
[17] = test system: Mus musculus; assay: Inhibition of serum COX2 level in Swiss mouse model of carragenan-induced paw edema at 100 mM/kg, po pretreated for 1 hr followed by carrageenan treatment measured after 3 hrs by ELISA; type: functional
Method in brief: (§4)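 Swiss mice (n=8) received compound (100 mM/kg) or vehicle orally 1 h before intraplantar carrageenan; indomethacin was the positive control. Three hours later, blood was drawn from the heart under chloral hydrate anaesthesia and serum was collected. COX-1 and COX-2 protein was measured by sandwich ELISA read at 450 nm and expressed as percent COX level.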

[18] = test system: Mus musculus; assay: Inhibition of serum COX1 level in Swiss mouse model of carragenan-induced paw edema at 100 mM/kg, po pretreated for 1 hr followed by carrageenan treatment measured after 3 hrs by ELISA; type: functional; method in brief: as §4

Sequence of Cholinesterase (Equus caballus) (P81908 whole entry): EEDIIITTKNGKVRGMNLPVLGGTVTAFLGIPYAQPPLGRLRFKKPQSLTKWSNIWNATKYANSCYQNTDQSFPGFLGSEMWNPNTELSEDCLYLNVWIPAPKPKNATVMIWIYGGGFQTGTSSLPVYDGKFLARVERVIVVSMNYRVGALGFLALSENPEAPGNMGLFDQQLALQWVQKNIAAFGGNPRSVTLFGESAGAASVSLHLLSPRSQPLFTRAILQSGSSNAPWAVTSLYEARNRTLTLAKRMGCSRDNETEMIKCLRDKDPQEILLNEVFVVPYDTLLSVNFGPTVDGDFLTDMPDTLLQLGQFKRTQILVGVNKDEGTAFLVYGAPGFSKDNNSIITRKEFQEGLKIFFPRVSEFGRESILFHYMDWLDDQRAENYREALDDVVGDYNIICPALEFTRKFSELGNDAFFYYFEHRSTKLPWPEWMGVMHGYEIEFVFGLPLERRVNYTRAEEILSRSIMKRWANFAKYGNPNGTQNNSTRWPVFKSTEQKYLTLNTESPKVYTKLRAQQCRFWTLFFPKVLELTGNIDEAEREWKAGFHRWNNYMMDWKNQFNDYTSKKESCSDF
Sequence of Cholinesterase (P81908 whole entry): as above
T1 sequence (O42275 whole entry): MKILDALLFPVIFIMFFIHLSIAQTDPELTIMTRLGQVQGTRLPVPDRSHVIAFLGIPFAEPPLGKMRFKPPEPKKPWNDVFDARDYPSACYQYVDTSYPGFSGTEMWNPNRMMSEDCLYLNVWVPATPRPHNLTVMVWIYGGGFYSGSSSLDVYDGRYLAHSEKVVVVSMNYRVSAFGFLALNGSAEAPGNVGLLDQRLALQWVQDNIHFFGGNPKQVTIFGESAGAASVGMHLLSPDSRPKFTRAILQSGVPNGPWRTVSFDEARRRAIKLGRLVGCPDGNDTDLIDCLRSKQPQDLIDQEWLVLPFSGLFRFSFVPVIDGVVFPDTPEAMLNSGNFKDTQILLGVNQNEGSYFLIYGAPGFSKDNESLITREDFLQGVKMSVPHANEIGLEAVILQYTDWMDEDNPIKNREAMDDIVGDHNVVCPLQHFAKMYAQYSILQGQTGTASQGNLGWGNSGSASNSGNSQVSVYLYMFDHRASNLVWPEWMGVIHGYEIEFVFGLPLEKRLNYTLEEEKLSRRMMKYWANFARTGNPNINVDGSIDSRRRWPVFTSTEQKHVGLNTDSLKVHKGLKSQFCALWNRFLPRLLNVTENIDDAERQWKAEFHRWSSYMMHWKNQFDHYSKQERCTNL
Sequence of Acetylcholinesterase (Electrophorus electricus) (O42275 24-633 limits assumed): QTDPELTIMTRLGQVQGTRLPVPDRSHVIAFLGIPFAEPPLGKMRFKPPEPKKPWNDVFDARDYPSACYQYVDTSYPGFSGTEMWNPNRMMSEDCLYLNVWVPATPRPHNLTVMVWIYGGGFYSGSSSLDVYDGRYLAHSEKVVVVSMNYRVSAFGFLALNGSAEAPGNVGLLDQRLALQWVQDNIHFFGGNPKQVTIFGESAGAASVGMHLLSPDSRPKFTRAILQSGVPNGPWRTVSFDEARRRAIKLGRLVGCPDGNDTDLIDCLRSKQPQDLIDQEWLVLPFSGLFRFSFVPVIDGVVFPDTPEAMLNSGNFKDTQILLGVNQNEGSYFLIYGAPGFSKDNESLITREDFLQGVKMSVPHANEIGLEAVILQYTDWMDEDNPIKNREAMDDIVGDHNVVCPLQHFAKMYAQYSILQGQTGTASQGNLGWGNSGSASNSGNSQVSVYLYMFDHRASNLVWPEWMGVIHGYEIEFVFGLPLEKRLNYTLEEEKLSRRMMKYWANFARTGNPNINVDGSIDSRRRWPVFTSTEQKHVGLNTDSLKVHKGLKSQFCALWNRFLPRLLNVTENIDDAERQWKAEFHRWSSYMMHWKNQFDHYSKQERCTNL

CC(=O)OC1CCCN(Cc2ccc(C(=O)N/N=C/c3ccc(Br)cc3)cc2)C1 (stereo not drawn)
Activity_index [1]: 206.9
IC50 [2]: ≥ 100 µM

O=C(N/N=C/c1ccc(Br)cc1)c1ccc(CN2CCCC(O)C2)cc1 (stereo not drawn)
Activity_index [1]: 235.8
inhibition [3]: Dose-dependent effect
IC50 [2]: 11.9 µM
inhibition [4]: > 60%

O=C(N/N=C/c1ccc(N2CCCCC2)cc1)c1ccc(CN2CCCC(O)C2)cc1 (stereo not drawn)
Activity_index [1]: 64.56
IC50 [5]: 58.1 µM
inhibition [6]: Dose-dependent effect
Time [7]: 19.63 s
Time [8]: 110 s
Ki [9]: 9.7 µM
inhibition [3]: Dose-dependent effect
IC50 [2]: 10.9 µM
inhibition [4]: > 60%
Ratio IC50 [10]: 5.3

COc1cc2c(cc1OC)C(=O)C(CC1CCN(Cc3ccccc3)CC1)C2 (stereo not drawn) [DONEPEZIL]
viability at 6 h, 40 µM [11]: > 90%

CC(=O)Oc1ccc(/C=N/NC(=O)c2ccc(CN3CCCC(OC(C)=O)C3)cc2)cc1 (stereo not drawn)
Activity_index [1]: 353.1
IC50 [2]: ≥ 100 µM

O=C(N/N=C/c1ccc(-n2ccnc2)cc1)c1ccc(CN2CCCC(O)C2)cc1 (stereo not drawn)
IC50 [5]: 39.6 µM
inhibition [6]: Dose-dependent effect
Ki [9]: 21.1 µM
inhibition [3]: Dose-dependent effect
IC50 [2]: 21.7 µM
inhibition [4]: > 60%
Ratio IC50 [10]: 1.8

CSc1ccc(/C=N/NC(=O)c2ccc(CN3CCCC(O)C3)cc2)cc1 (stereo not drawn)
Activity_index [1]: 260.3
IC50 [5]: 59.3 µM
inhibition [6]: Dose-dependent effect
Ki [9]: 8.42 µM
inhibition [3]: Dose-dependent effect
IC50 [2]: 10.4 µM
inhibition [4]: > 60%
Ratio IC50 [10]: 5.7

Nc1ccc(/C=N/NC(=O)c2ccc(CN3CCCC(O)C3)cc2)cc1 (stereo not drawn)
Activity_index [1]: 244.4
inhibition [3]: Dose-dependent effect
IC50 [2]: 21.5 µM
inhibition [4]: > 60%

CC(C)Cc1ccc(C(C)C(=O)O)cc1 (stereo not drawn)
inhibition [12]: 88%

O=C(N/N=C/c1ccc(N2CCOCC2)cc1)c1ccc(CN2CCCC(O)C2)cc1 (stereo not drawn)
Activity_index [1]: 83.96
Time [7]: 62.75 s
Time [8]: 69.67 s
Activity [13]: 21.43 µL
ED50 [14]: 2.67 µmol/kg
IC50 [2]: ≥ 100 µM

O=C(N/N=C/c1ccc(N2CCCC2)cc1)c1ccc(CN2CCCC(O)C2)cc1 (stereo not drawn)
Activity_index [1]: 206.4
inhibition [3]: Dose-dependent effect
IC50 [2]: 14.7 µM
inhibition [4]: > 60%

CN1CC[C@]23c4c5ccc(O)c4O[C@H]2[C@@H](O)C=C[C@H]3[C@H]1C5 [MORPHINE]
Time [15]: 7.5 s
Time [16]: 3.375 s

CC(=O)OC1CCCN(Cc2ccc(C(=O)N/N=C/c3ccc(N)cc3)cc2)C1 (stereo not drawn)
Activity_index [1]: 146.1
Time [7]: 47.75 s
Time [8]: 69.75 s
Activity [13]: 11.43 µL
ED50 [14]: 4.2 µmol/kg
IC50 [2]: ≥ 100 µM

O=C(N/N=C/c1ccccc1)c1ccc(CN2CCCC(O)C2)cc1 (stereo not drawn)
inhibition [3]: Dose-dependent effect
IC50 [2]: 30 µM
inhibition [4]: > 60%

O=C(N/N=C/c1ccc([N+](=O)[O-])cc1)c1ccc(CN2CCCC(O)C2)cc1 (stereo not drawn)
Activity_index [1]: 320.1
IC50 [5]: 33.9 µM
inhibition [6]: Dose-dependent effect
Ki [9]: 2.45 µM
inhibition [3]: Dose-dependent effect
IC50 [2]: 2.71 µM
inhibition [4]: > 60%
Ratio IC50 [10]: 12.5

COc1ccc2c(c1)c(CC(=O)O)c(C)n2C(=O)c1ccc(Cl)cc1 [INDOMETHACIN]
Activity_index [1]: 158.1
Time [7]: 65.43 s
Time [8]: 22.75 s
Activity [13]: 14.29 µL
inhibition (INH) [17]: 40%
inhibition (INH) [18]: 52%
ED50 [14]: 2.12 µmol/kg

COc1cccc2c1C(=O)c1c(O)c3c(c(O)c1C2=O)C[C@@](O)(C(=O)CO)C[C@@H]3O[C@H]1C[C@H](N)[C@H](O)[C@H](C)O1 [DOXORUBICIN]
viability at 6 h, 40 µM [11]: > 90%

COc1ccc(/C=N/NC(=O)c2ccc(CN3CCCC(O)C3)cc2)cc1 (stereo not drawn)
Activity_index [1]: 161.1
IC50 [5]: 91.9 µM
inhibition [6]: Dose-dependent effect
Time [7]: 13.29 s
Time [8]: 15.86 s
Activity [13]: 25.71 µL
Ki [9]: 11.5 µM
ED50 [14]: 68.3 µmol/kg
inhibition [3]: Dose-dependent effect
IC50 [2]: 13.2 µM
inhibition [4]: > 60%
Ratio IC50 [10]: 7
